ChEMBL document CHEMBL3044834, “Novel protoporphyrinogen oxidase inhibitors: 3H-pyrazolo[3,4-d][1,2,3]triazin-4-one derivatives” (J Agric Food Chem, 2008)

tested on: Amaranthus retroflexus; experiment: Herbicidal activity against Amaranthus retroflexus assessed as inhibition of fresh weed plant weight at 1500 g/ha using post-emergence treatment protocol; assay type: functional
In short: (§1)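 Test compounds made up as emulsions by dissolving in 100 µL N,N-dimethylformamide, then adding a little Tween 20 and water. For post-emergence, weed seedlings at one leaf and one stem were sprayed at the same rates as the pre-emergence test. Fresh weight was recorded 15 days after treatment and expressed as percent inhibition versus controls. All treatments were run in triplicate.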

Structure (SMILES)	inhibition at 1500 g/ha [%]
C#CCN1C(=O)COc2cc(F)c(-n3nnc4nn(CCC)cc4c3=O)cc21	100

tested on: Amaranthus retroflexus; experiment: Herbicidal activity against Amaranthus retroflexus assessed as inhibition of fresh weed plant weight at 187.5 g/ha using pre-emergence treatment protocol; assay type: functional

Structure (SMILES)	inhibition at 187.5 g/ha [%]
C#CCN1C(=O)COc2cc(F)c(-n3nnc4nn(CCC)cc4c3=O)cc21	100

tested on: Amaranthus retroflexus; experiment: Herbicidal activity against Amaranthus retroflexus assessed as inhibition of fresh weed plant weight at 750 g/ha using pre-emergence treatment protocol; assay type: functional; in short: as §1

Structure (SMILES)	inhibition at 750 g/ha [%]
C#CCN1C(=O)COc2cc(F)c(-n3nnc4nn(CCC)cc4c3=O)cc21	100

tested on: Echinochloa crus-galli; experiment: Herbicidal activity against Echinochloa crus-galli (barnyard grass) assessed as inhibition of fresh weed plant weight at 1500 g/ha using post-emergence treatment protocol; assay type: functional; in short: as §1

Structure (SMILES)	inhibition at 1500 g/ha [%]
C#CCN1C(=O)COc2cc(F)c(-n3nnc4nn(CCC)cc4c3=O)cc21	40.9

tested on: Brassica rapa subsp. oleifera; experiment: Herbicidal activity against Brassica rapa subsp. oleifera assessed as inhibition of fresh weed plant weight at 1500 g/ha using pre-emergence treatment protocol; assay type: functional

Structure (SMILES)	inhibition at 1500 g/ha [%]
C#CCN1C(=O)COc2cc(F)c(-n3nnc4nn(CCC)cc4c3=O)cc21	75.1

tested on: Amaranthus retroflexus; experiment: Herbicidal activity against Amaranthus retroflexus assessed as inhibition of fresh weed plant weight at 187.5 g/ha using post-emergence treatment protocol; assay type: functional; in short: as §1

Structure (SMILES)	inhibition at 187.5 g/ha [%]
C#CCN1C(=O)COc2cc(F)c(-n3nnc4nn(CCC)cc4c3=O)cc21	56.1

tested on: Echinochloa crus-galli; experiment: Herbicidal activity against Echinochloa crus-galli (barnyard grass) assessed as inhibition of fresh weed plant weight at 750 g/ha using pre-emergence treatment protocol; assay type: functional

Structure (SMILES)	inhibition at 750 g/ha [%]
C#CCN1C(=O)COc2cc(F)c(-n3nnc4nn(CCC)cc4c3=O)cc21	16.9

tested on: Echinochloa crus-galli; experiment: Herbicidal activity against Echinochloa crus-galli (barnyard grass) assessed as inhibition of fresh weed plant weight at 750 g/ha using post-emergence treatment protocol; assay type: functional; in short: as §1

Structure (SMILES)	inhibition at 750 g/ha [%]
C#CCN1C(=O)COc2cc(F)c(-n3nnc4nn(CCC)cc4c3=O)cc21	25.9

tested on: Digitaria sanguinalis; experiment: Herbicidal activity against Digitaria sanguinalis (hairy crabgrass) assessed as inhibition of fresh weed plant weight at 750 g/ha using pre-emergence treatment protocol; assay type: functional

Structure (SMILES)	inhibition at 750 g/ha [%]
C#CCN1C(=O)COc2cc(F)c(-n3nnc4nn(CCC)cc4c3=O)cc21	32.6

tested on: Amaranthus retroflexus; experiment: Herbicidal activity against Amaranthus retroflexus assessed as inhibition of fresh weed plant weight at 375 g/ha using pre-emergence treatment protocol; assay type: functional

Structure (SMILES)	inhibition at 375 g/ha [%]
C#CCN1C(=O)COc2cc(F)c(-n3nnc4nn(CCC)cc4c3=O)cc21	100

tested on: Digitaria sanguinalis; experiment: Herbicidal activity against Digitaria sanguinalis (hairy crabgrass) assessed as inhibition of fresh weed plant weight at 375 g/ha using post-emergence treatment protocol; assay type: functional; in short: as §1

Structure (SMILES)	inhibition at 375 g/ha [%]
C#CCN1C(=O)COc2cc(F)c(-n3nnc4nn(CCC)cc4c3=O)cc21	16.7

tested on: Brassica rapa subsp. oleifera; experiment: Herbicidal activity against Brassica rapa subsp. oleifera assessed as inhibition of fresh weed plant weight at 375 g/ha using post-emergence treatment protocol; assay type: functional; in short: as §1

Structure (SMILES)	inhibition at 375 g/ha [%]
C#CCN1C(=O)COc2cc(F)c(-n3nnc4nn(CCC)cc4c3=O)cc21	18.9

tested on: Brassica rapa subsp. oleifera; experiment: Herbicidal activity against Brassica rapa subsp. oleifera assessed as inhibition of fresh weed plant weight at 1500 g/ha using post-emergence treatment protocol; assay type: functional; in short: as §1

Structure (SMILES)	inhibition at 1500 g/ha [%]
C#CCN1C(=O)COc2cc(F)c(-n3nnc4nn(CCC)cc4c3=O)cc21	27.9

tested on: Echinochloa crus-galli; experiment: Herbicidal activity against Echinochloa crus-galli (barnyard grass) assessed as inhibition of fresh weed plant weight at 187.5 g/ha using post-emergence treatment protocol; assay type: functional; in short: as §1

Structure (SMILES)	inhibition at 187.5 g/ha [%]
C#CCN1C(=O)COc2cc(F)c(-n3nnc4nn(CCC)cc4c3=O)cc21	10.2

tested on: Amaranthus retroflexus; experiment: Herbicidal activity against Amaranthus retroflexus assessed as inhibition of fresh weed plant weight at 375 g/ha using post-emergence treatment protocol; assay type: functional; in short: as §1

Structure (SMILES)	inhibition at 375 g/ha [%]
C#CCN1C(=O)COc2cc(F)c(-n3nnc4nn(CCC)cc4c3=O)cc21	100

tested on: Echinochloa crus-galli; experiment: Herbicidal activity against Echinochloa crus-galli (barnyard grass) assessed as inhibition of fresh weed plant weight at 187.5 g/ha using pre-emergence treatment protocol; assay type: functional; in short: as §1

Structure (SMILES)	inhibition at 187.5 g/ha [%]
C#CCN1C(=O)COc2cc(F)c(-n3nnc4nn(CCC)cc4c3=O)cc21	0

tested on: Brassica rapa subsp. oleifera; experiment: Herbicidal activity against Brassica rapa subsp. oleifera assessed as inhibition of fresh weed plant weight at 375 g/ha using pre-emergence treatment protocol; assay type: functional

Structure (SMILES)	inhibition at 375 g/ha [%]
C#CCN1C(=O)COc2cc(F)c(-n3nnc4nn(CCC)cc4c3=O)cc21	45.5

tested on: Digitaria sanguinalis; experiment: Herbicidal activity against Digitaria sanguinalis (hairy crabgrass) assessed as inhibition of fresh weed plant weight at 375 g/ha using pre-emergence treatment protocol; assay type: functional

Structure (SMILES)	inhibition at 375 g/ha [%]
C#CCN1C(=O)COc2cc(F)c(-n3nnc4nn(CCC)cc4c3=O)cc21	26.1

tested on: Digitaria sanguinalis; experiment: Herbicidal activity against Digitaria sanguinalis (hairy crabgrass) assessed as inhibition of fresh weed plant weight at 1500 g/ha using pre-emergence treatment protocol; assay type: functional

Structure (SMILES)	inhibition at 1500 g/ha [%]
C#CCN1C(=O)COc2cc(F)c(-n3nnc4nn(CCC)cc4c3=O)cc21	51.6

tested on: Brassica rapa subsp. oleifera; experiment: Herbicidal activity against Brassica rapa subsp. oleifera assessed as inhibition of fresh weed plant weight at 750 g/ha using post-emergence treatment protocol; assay type: functional; in short: as §1

Structure (SMILES)	inhibition at 750 g/ha [%]
C#CCN1C(=O)COc2cc(F)c(-n3nnc4nn(CCC)cc4c3=O)cc21	19.4

tested on: Amaranthus retroflexus; experiment: Herbicidal activity against Amaranthus retroflexus assessed as inhibition of fresh weed plant weight at 750 g/ha using post-emergence treatment protocol; assay type: functional; in short: as §1

Structure (SMILES)	inhibition at 750 g/ha [%]
C#CCN1C(=O)COc2cc(F)c(-n3nnc4nn(CCC)cc4c3=O)cc21	100

tested on: Amaranthus retroflexus; experiment: Herbicidal activity against Amaranthus retroflexus assessed as inhibition of fresh weed plant weight at 1500 g/ha using pre-emergence treatment protocol; assay type: functional

Structure (SMILES)	inhibition at 1500 g/ha [%]
C#CCN1C(=O)COc2cc(F)c(-n3nnc4nn(CCC)cc4c3=O)cc21	100

tested on: Digitaria sanguinalis; experiment: Herbicidal activity against Digitaria sanguinalis (hairy crabgrass) assessed as inhibition of fresh weed plant weight at 1500 g/ha using post-emergence treatment protocol; assay type: functional; in short: as §1

Structure (SMILES)	inhibition at 1500 g/ha [%]
C#CCN1C(=O)COc2cc(F)c(-n3nnc4nn(CCC)cc4c3=O)cc21	43.8

tested on: Digitaria sanguinalis; experiment: Herbicidal activity against Digitaria sanguinalis (hairy crabgrass) assessed as inhibition of fresh weed plant weight at 187.5 g/ha using post-emergence treatment protocol; assay type: functional; in short: as §1

Structure (SMILES)	inhibition at 187.5 g/ha [%]
C#CCN1C(=O)COc2cc(F)c(-n3nnc4nn(CCC)cc4c3=O)cc21	13.9

tested on: Echinochloa crus-galli; experiment: Herbicidal activity against Echinochloa crus-galli (barnyard grass) assessed as inhibition of fresh weed plant weight at 375 g/ha using pre-emergence treatment protocol; assay type: functional; in short: as §1

Structure (SMILES)	inhibition at 375 g/ha [%]
C#CCN1C(=O)COc2cc(F)c(-n3nnc4nn(CCC)cc4c3=O)cc21	5.6

tested on: Brassica rapa subsp. oleifera; experiment: Herbicidal activity against Brassica rapa subsp. oleifera assessed as inhibition of fresh weed plant weight at 750 g/ha using pre-emergence treatment protocol; assay type: functional

Structure (SMILES)	inhibition at 750 g/ha [%]
C#CCN1C(=O)COc2cc(F)c(-n3nnc4nn(CCC)cc4c3=O)cc21	55.2

tested on: Echinochloa crus-galli; experiment: Herbicidal activity against Echinochloa crus-galli (barnyard grass) assessed as inhibition of fresh weed plant weight at 1500 g/ha using pre-emergence treatment protocol; assay type: functional

Structure (SMILES)	inhibition at 1500 g/ha [%]
C#CCN1C(=O)COc2cc(F)c(-n3nnc4nn(CCC)cc4c3=O)cc21	37.8

tested on: Brassica rapa subsp. oleifera; experiment: Herbicidal activity against Brassica rapa subsp. oleifera assessed as inhibition of fresh weed plant weight at 187.5 g/ha using pre-emergence treatment protocol; assay type: functional

Structure (SMILES)	inhibition at 187.5 g/ha [%]
C#CCN1C(=O)COc2cc(F)c(-n3nnc4nn(CCC)cc4c3=O)cc21	16.4

tested on: Digitaria sanguinalis; experiment: Herbicidal activity against Digitaria sanguinalis (hairy crabgrass) assessed as inhibition of fresh weed plant weight at 750 g/ha using post-emergence treatment protocol; assay type: functional; in short: as §1

Structure (SMILES)	inhibition at 750 g/ha [%]
C#CCN1C(=O)COc2cc(F)c(-n3nnc4nn(CCC)cc4c3=O)cc21	22.2

tested on: Digitaria sanguinalis; experiment: Herbicidal activity against Digitaria sanguinalis (hairy crabgrass) assessed as inhibition of fresh weed plant weight at 187.5 g/ha using pre-emergence treatment protocol; assay type: functional

Structure (SMILES)	inhibition at 187.5 g/ha [%]
C#CCN1C(=O)COc2cc(F)c(-n3nnc4nn(CCC)cc4c3=O)cc21	0

tested on: Echinochloa crus-galli; experiment: Herbicidal activity against Echinochloa crus-galli (barnyard grass) assessed as inhibition of fresh weed plant weight at 375 g/ha using post-emergence treatment protocol; assay type: functional; in short: as §1

Structure (SMILES)	inhibition at 375 g/ha [%]
C#CCN1C(=O)COc2cc(F)c(-n3nnc4nn(CCC)cc4c3=O)cc21	11.2

tested on: Brassica rapa subsp. oleifera; experiment: Herbicidal activity against Brassica rapa subsp. oleifera assessed as inhibition of fresh weed plant weight at 187.5 g/ha using post-emergence treatment protocol; assay type: functional; in short: as §1

Structure (SMILES)	inhibition at 187.5 g/ha [%]
C#CCN1C(=O)COc2cc(F)c(-n3nnc4nn(CCC)cc4c3=O)cc21	11.4
